Reference: ChEMBL document CHEMBL1128743, “Synthesis of tight binding inhibitors and their action on the proprotein-processing enzyme furin” (J Med Chem, 1995)

Experiments:
[1] = target: Serine protease 1 (Homo sapiens, UniProt P07477); assay: Inhibitory activity against trypsin
Method in brief: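 Trypsin was tested in the furin buffer: 100 mM HEPES pH 7.5, 0.5% Triton X-100, 1 mM CaCl2, 1 mM 2-mercaptoethanol.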

[2] = target: Furin (Homo sapiens, UniProt P09958); assay: Inhibitory activity against furin
Sequence of Furin (P09958 whole entry): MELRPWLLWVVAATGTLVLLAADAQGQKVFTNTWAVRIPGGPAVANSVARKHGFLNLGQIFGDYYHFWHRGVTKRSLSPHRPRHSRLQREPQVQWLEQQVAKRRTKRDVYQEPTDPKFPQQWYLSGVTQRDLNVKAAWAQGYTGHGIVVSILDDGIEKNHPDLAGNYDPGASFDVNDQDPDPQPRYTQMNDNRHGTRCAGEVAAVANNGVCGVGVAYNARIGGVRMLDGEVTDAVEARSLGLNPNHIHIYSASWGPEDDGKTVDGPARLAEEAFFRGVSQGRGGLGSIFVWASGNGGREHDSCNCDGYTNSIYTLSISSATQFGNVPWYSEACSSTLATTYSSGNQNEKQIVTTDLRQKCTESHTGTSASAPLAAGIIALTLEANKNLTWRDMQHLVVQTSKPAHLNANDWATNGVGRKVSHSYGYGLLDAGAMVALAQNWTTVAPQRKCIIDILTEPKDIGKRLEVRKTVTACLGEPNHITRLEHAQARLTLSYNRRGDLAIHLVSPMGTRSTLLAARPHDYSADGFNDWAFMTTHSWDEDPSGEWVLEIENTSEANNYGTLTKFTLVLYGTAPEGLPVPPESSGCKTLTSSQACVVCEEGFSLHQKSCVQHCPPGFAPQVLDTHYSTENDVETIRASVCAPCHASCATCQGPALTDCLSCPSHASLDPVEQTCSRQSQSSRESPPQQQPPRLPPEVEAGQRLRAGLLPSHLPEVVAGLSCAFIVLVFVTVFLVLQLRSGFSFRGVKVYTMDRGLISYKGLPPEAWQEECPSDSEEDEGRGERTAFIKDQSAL

[3] = target: Subtilisin Carlsberg (Bacillus licheniformis) (UniProt P00780); assay: Inhibitory activity against subtilism Carlsberg; No inhibition
Sequence of Subtilisin Carlsberg (Bacillus licheniformis) (P00780 whole entry, looked up): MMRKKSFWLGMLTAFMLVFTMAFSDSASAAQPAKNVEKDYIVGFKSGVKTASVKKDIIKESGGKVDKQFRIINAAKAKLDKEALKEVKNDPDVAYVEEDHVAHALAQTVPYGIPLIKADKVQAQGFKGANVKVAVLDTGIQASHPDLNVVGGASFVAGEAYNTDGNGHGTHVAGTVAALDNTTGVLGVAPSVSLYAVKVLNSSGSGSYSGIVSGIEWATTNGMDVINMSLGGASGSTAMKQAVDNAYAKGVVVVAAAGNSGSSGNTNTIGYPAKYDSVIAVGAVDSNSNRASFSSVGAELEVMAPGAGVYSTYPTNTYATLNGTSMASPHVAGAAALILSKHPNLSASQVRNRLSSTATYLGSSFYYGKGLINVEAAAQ

Sequence of Serine protease 1 (P07477 whole entry): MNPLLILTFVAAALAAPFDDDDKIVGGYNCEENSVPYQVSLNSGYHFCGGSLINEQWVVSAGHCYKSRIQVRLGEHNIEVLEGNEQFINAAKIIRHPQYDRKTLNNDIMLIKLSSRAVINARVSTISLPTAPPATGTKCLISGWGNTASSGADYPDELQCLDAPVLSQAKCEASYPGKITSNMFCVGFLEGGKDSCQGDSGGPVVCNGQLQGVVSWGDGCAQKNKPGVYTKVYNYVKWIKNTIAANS

Compound | Ki [1] | Ki [2] | Ki [3]
CCCCCCCCCCN[C@@H](CCCNC(=N)N)C(=O)N[C@H](C(=O)N[C@@H](CCCCN)C(=O)N[C@@H](CCCNC(=N)N)C(=O)CN[C@@H](C)C(=O)N[C@H](C(=O)NCC(=O)OC)C(C)C)C(C)C | 1900 nM | – | –
CCCCCCCCCCN[C@@H](CCCN=C(N)N)C(=O)N[C@H](C(=O)N[C@@H](CCCCN)C(=O)N[C@@H](CCCN=C(N)N)C(=O)CCC(=O)N[C@@H](C(=O)NCC(=O)N[C@H](CC(C)C)C(=O)OC)C(C)C)C(C)C | 20900 nM | 330 nM | Not Active
COC(=O)[C@@H](CC(C)C)NC(=O)CNC(=O)[C@H](NC(=O)CCC(=O)[C@H](CCCN=C(N)N)NC(=O)[C@H](CCCCN)NC(=O)[C@@H](NC(=O)[C@H](CCCN=C(N)N)NC(C)=O)C(C)C)C(C)C | – | 350 nM | –

Continued, values first:

Ki [1] | Ki [2] | Ki [3] | Compound
– | 26 nM | – | CCCCCCCCCCN[C@@H](CCCN=C(N)N)C(=O)N[C@H](C(=O)N[C@@H](CCCCN)C(=O)N[C@H](CCCN=C(N)N)C(=O)CN[C@@H](C)C(=O)N[C@H](C(=O)NCC(N)=O)C(C)C)C(C)C
– | 3.4 nM | – | CCCCCCCCCCN[C@@H](CCCN=C(N)N)C(=O)N[C@H](C(=O)N[C@@H](CCCCN)C(=O)N[C@@H](CCCN=C(N)N)C(=O)CN[C@@H](C)C(=O)N[C@H](C(=O)NCC(N)=O)C(C)C)C(C)C
– | 240 nM | – | CCCCCCCCCCN[C@@H](CCCN=C(N)N)C(=O)N[C@H](C(=O)N[C@@H](CCCCN)C(=O)N[C@@H](CCCN=C(N)N)C(=O)CCC(=O)OC)C(C)C
